This is an account of results in ChEMBL document CHEMBL1136016, “Synthesis, biological activity, and molecular modeling investigation of new pyrazolo[4,3-e]-1,2,4-triazolo[1,5-c]pyrimidine derivatives as human A(3) adenosine receptor antagonists” (J Med Chem, 2002).

The target of experiment [1] is Adenosine receptors; A2b & A3 (Homo sapiens) (UniProt P29275+P0DMS8). The experiment in a line: Selectivity ratio (h2B/hA3). The experiment is classed as protein assay.
In experiment [2] the target is T1, Adenosine receptor A2b (Homo sapiens, UniProt P29275).
T1 sequence (P29275 whole entry): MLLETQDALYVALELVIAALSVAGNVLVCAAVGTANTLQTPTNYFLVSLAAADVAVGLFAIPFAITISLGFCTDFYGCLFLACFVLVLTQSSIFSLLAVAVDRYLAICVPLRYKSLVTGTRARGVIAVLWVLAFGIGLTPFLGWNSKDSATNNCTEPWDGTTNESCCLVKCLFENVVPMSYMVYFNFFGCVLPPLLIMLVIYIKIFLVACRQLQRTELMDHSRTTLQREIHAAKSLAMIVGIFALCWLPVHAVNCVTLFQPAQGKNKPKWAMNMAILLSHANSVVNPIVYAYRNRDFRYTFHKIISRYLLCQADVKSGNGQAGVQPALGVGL
The experiment in a line: Displacement of [3H]DPCPX from human Adenosine A2B receptor expressed in HEK293 cells; range 105-170. The experiment is classed as cell-based. The method in brief:
(§1)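 Competition binding on membranes of HEK-293 cells carrying recombinant human A2B receptor. Incubation 60 min at 25 °C in 50 mM Tris HCl pH 7.4 with 10 mM MgCl2, 1 mM EDTA, 0.1 mM benzamidine and 2 IU/mL adenosine deaminase. Radioligand 40 nM [3H]DPCPX, at least six to eight test concentrations. NECA defined nonspecific binding. Bound ligand separated on glass-fibre filters and counted; n = 3-6.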
In general terms: Displacement assays read how much labelled ligand stays bound in the presence of the test substance.

Experiment [3] has as its target T2, Adenosine receptor A2a (Homo sapiens, UniProt P29274). As to the kind of experiment: Displacement of [3H]SCH-58261 from human Adenosine A2A receptor expressed in HEK293 cells; range 25-40. The experiment is classed as cell-based.
Experiment [4] has as its target T3, Adenosine receptor A3 (Homo sapiens, UniProt P0DMS8).
T3 sequence (P0DMS8 whole entry): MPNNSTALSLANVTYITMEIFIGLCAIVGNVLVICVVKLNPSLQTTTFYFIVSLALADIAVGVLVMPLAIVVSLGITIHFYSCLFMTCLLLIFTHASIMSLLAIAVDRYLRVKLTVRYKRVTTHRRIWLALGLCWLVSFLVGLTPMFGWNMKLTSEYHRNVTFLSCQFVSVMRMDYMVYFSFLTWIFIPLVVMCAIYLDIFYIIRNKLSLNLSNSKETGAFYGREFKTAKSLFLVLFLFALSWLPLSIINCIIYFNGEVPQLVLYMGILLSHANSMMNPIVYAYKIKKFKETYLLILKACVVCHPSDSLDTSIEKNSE
As to the kind of experiment: Displacement of [3H]MRE3008-F20 from human Adenosine A3 receptor expressed in HEK cells; range 0.61-0.84. The experiment is classed as cell-based, HEK293.

For experiment [5], the target named is T4, Adenosine receptor A1 (Homo sapiens, UniProt P30542).
T4 sequence (P30542 whole entry): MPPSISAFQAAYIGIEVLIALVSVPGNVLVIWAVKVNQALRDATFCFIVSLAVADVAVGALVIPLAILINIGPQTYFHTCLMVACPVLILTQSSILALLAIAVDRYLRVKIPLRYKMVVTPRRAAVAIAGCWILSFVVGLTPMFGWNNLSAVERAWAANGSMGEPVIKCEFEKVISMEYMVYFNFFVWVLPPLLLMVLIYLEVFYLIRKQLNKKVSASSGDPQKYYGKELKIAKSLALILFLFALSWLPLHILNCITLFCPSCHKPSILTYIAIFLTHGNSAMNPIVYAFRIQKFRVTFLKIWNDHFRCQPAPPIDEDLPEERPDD
The experiment in a line: Displacement of [3H]DPCPX from human Adenosine A1 receptor expressed in CHO cells; range 264-463. The experiment is classed as cell-based. The method in brief: (§2)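 Competition binding on membranes of CHO cells stably expressing human A1 receptor, resuspended in 50 mM Tris HCl pH 7.4. Incubation 120 min at 25 °C with 1 nM [3H]DPCPX, 50 µg protein per assay and at least six to eight test concentrations. CHA defined nonspecific binding. Bound ligand separated on glass-fibre filters and counted; n = 3-6.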

Experiment [6] deals with Adenosine receptors; A1 & A3 (Homo sapiens) (UniProt P30542+P0DMS8). The experiment in a line: Selectivity ratio (hA1/hA3). The experiment is classed as protein assay.
The target of experiment [7] is T1, Adenosine receptor A2b. As to the kind of experiment: Displacement of [3H]DPCPX from human Adenosine A2B receptor expressed in HEK293 cells; range 43-58. The experiment is classed as cell-based. In a few lines: (§3)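 HEK-293 membranes expressing the human receptor were incubated 60 min at 25 °C. Six to eight test concentrations were used. Nonspecific binding was set with NECA. n = 3-6.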

Experiment [8] deals with T4, Adenosine receptor A1. As to the kind of experiment: Displacement of [3H]DPCPX from human Adenosine A1 receptor expressed in CHO cells; range 358-468. The experiment is classed as cell-based.
Experiment [9] deals with T3, Adenosine receptor A3. The experiment in a line: Displacement of [3H]MRE3008-F20 from human Adenosine A3 receptor expressed in HEK cells; range 0.12-0.37. The experiment is classed as cell-based, HEK293.
The target in experiment [10] is T2, Adenosine receptor A2a. As to the kind of experiment: Displacement of [3H]SCH-58261 from human Adenosine A2A receptor expressed in HEK293 cells; range 102-215. The experiment is classed as cell-based.
Experiment [11] has as its target T1, Adenosine receptor A2b. As to the kind of experiment: Displacement of [3H]DPCPX from human Adenosine A2B receptor expressed in HEK293 cells; range 57-105. The experiment is classed as cell-based. The method in brief: (§4)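 Membranes from HEK-293 cells with human recombinant A2B receptor. Incubation 60 min at 25 °C in 50 mM Tris HCl, 10 mM MgCl2, 1 mM EDTA, 0.1 mM benzamidine, pH 7.4, with 2 IU/mL adenosine deaminase and 40 nM [3H]DPCPX. At least six to eight test concentrations. Nonspecific binding defined with NECA. n = 3-6.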

The target of experiment [12] is T2, Adenosine receptor A2a. The experiment in a line: Displacement of [3H]SCH-58261 from human Adenosine A2A receptor expressed in HEK293 cells; range 332-426. The experiment is classed as cell-based.
Experiment [13] addresses T3, Adenosine receptor A3. As to the kind of experiment: biochemical.
The target of experiment [14] is T4, Adenosine receptor A1. As to the kind of experiment: Displacement of [3H]DPCPX from human Adenosine A1 receptor expressed in CHO cells; range 314-536. The experiment is classed as cell-based.
Experiment [15] has as its target T3, Adenosine receptor A3. The experiment in a line: biochemical. The source holds these as a separate data set.
For experiment [16], the target named is T2, Adenosine receptor A2a. As to the kind of experiment: Displacement of [3H]SCH-58261 from human Adenosine A2A receptor expressed in HEK293 cells; range 134-190. The experiment is classed as cell-based.
Experiment [17] addresses T4, Adenosine receptor A1. As to the kind of experiment: Displacement of [3H]DPCPX from human Adenosine A1 receptor expressed in CHO cells; range 330-486. The experiment is classed as cell-based.
In experiment [18] the target is T1, Adenosine receptor A2b. The experiment in a line: Displacement of [3H]DPCPX from human Adenosine A2B receptor expressed in HEK293 cells; range 68-105. The experiment is classed as cell-based. In a few lines:
as §4

Experiment [19] concerns the target T1, Adenosine receptor A2b. As to the kind of experiment: Displacement of [3H]DPCPX from human Adenosine A2B receptor expressed in HEK293 cells; range 244-373. The experiment is classed as cell-based. The method in brief: as §3
In experiment [20] the target is T3, Adenosine receptor A3. As to the kind of experiment: Inhibition of IB-MECA agonist-mediated cAMP production in CHO cell membranes expressing human Adenosine A3 receptor; range 2.7-7.8. The experiment is classed as functional, cell-based.
Experiment [21] addresses T2, Adenosine receptor A2a. The experiment in a line: Displacement of [3H]SCH-58261 from human Adenosine A2A receptor expressed in HEK293 cells; range 93-130. The experiment is classed as cell-based.
The target of experiment [22] is T3, Adenosine receptor A3. The experiment in a line: biochemical. The source holds these as a separate data set.
The target of experiment [23] is T4, Adenosine receptor A1. As to the kind of experiment: Displacement of [3H]DPCPX from human Adenosine A1 receptor expressed in CHO cells; range 601-888. The experiment is classed as cell-based. In a few lines: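 Human recombinant A1 receptor in CHO cell membranes, resuspended in 50 mM Tris HCl pH 7.4. Displacement run 120 min at 25 °C with 1 nM [3H]DPCPX, 50 µg protein per assay, and at least six to eight test concentrations. Nonspecific binding defined with CHA. Bound and free separated on glass-fiber filters; filter radioactivity counted. n = 3-6.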

Experiment [24] has as its target T2, Adenosine receptor A2a. As to the kind of experiment: Displacement of [3H]SCH-58261 from human Adenosine A2A receptor expressed in HEK293 cells; range 162-200. The experiment is classed as cell-based.
The target of experiment [25] is T3, Adenosine receptor A3. The experiment in a line: Displacement of [3H]MRE3008-F20 from human Adenosine A3 receptor expressed in HEK cells; range 0.23-0.36. The experiment is classed as cell-based, HEK293.
Experiment [26] concerns the target T1, Adenosine receptor A2b. The experiment in a line: Displacement of [3H]DPCPX from human Adenosine A2B receptor expressed in HEK293 cells; range 115-143. The experiment is classed as cell-based. In a few lines:
as §1

Experiment [27] addresses T3, Adenosine receptor A3. As to the kind of experiment: Inhibition of IB-MECA agonist-mediated cAMP production in membranes of CHO cells expressing human Adenosine A3 receptor; range 1.2-4.9. The experiment is classed as functional, cell-based. The method in brief: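 Human A3-CHO membranes (in 50 mM Tris HCl, 10 mM MgCl2, 1 mM EDTA, pH 7.4) were preincubated for 10 min at 37 °C with 5 µM GTP, 0.5 mM Ro 20-1724 and 2.0 IU/mL adenosine deaminase. IB-MECA (100 nM) or antagonist was then added with 1 mM ATP and forskolin for 10 min. The reaction was stopped by 2 min boiling. cAMP was measured by [3H]cAMP competitive protein binding using beef adrenal binding protein, 150 min at 4 °C.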

Experiment [28] addresses T4, Adenosine receptor A1. As to the kind of experiment: Displacement of [3H]DPCPX from human Adenosine A1 receptor expressed in CHO cells; range 351-526. The experiment is classed as cell-based. In a few lines:
as §2

T2 sequence (P29274 whole entry): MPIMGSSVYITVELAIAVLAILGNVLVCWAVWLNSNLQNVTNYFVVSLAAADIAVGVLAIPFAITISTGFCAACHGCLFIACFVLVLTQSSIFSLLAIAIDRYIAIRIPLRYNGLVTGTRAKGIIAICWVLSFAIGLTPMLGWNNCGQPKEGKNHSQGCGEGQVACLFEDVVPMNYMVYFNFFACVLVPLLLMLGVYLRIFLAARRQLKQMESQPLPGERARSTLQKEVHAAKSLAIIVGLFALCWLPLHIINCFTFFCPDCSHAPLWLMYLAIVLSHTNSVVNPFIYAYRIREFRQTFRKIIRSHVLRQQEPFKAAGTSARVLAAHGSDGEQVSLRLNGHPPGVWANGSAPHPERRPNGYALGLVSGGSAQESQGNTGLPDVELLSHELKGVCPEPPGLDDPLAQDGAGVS

One may read the Ki as a measure of affinity in units of concentration, obtained from inhibition or displacement. A lower Ki goes with higher affinity. Consider `CCCCn1cc2c(nc(NC(=O)Nc3ccc(C(F)(F)F)cc3)n3nc(-c4ccco4)nc23)n1`, for which the Ratio in experiment [1] worked out at 181; in experiment [6], 486. The Ki in experiment [2] came out at 130 nM; in experiment [3], 31 nM; in experiment [4], 0.72 nM; in experiment [5], 350 nM.
As for `CCCCn1cc2c(nc(NC(=O)Nc3ccccc3)n3nc(-c4ccco4)nc23)n1`, the values for the Ratio in experiment [1] and in experiment [6] were 238 and 1950, respectively. Besides, the Ki in experiment [7] was determined as 50 nM; in [8] it was 409 nM; in experiment [9] it was 0.21 nM; in experiment [10] it was 148 nM.
Consider `CCCCn1cc2c(nc(NC(=O)Nc3ccc4c(c3)OCO4)n3nc(-c4ccco4)nc23)n1`, for which the figures for the Ratio in experiment [1] and in [6] were 156 and 820, respectively. Further, the Ki in [11] was 78 nM; in experiment [12] it was 376 nM; in [13], 0.5 nM; in experiment [14] it was 410 nM.
Regarding `CCn1cc2c(nc(NC(=O)Nc3ccc(Cl)cc3)n3nc(-c4ccco4)nc23)n1`, the Ratio in experiment [1] was 425; in experiment [6], 2000. The Ki in experiment [15] was 0.2 nM; in experiment [16] it was 160 nM; in [17] it was 400 nM; in experiment [18] it was 85 nM.
The term IC50 denotes the point on the concentration scale where inhibition reaches its midpoint. A lower IC50 goes with higher potency. As to `Cc1ccc(NC(=O)Nc2nc3nn(C)cc3c3nc(-c4ccco4)nn23)cc1`, the figures for the Ratio in experiment [1] and in experiment [6] were 974 and 2360, respectively. Besides, the Ki in [19] was determined as 302 nM; in experiment [21], 110 nM; in experiment [22], 0.31 nM; in experiment [23], 731 nM. The same molecule returned an IC50 in experiment [20] of 4.6 nM.
As for `Cn1cc2c(nc(NC(=O)Nc3ccc(Cl)cc3)n3nc(-c4ccco4)nc23)n1`, the Ratio came to 441 in [1] and 1480 in [6]. The Ki in experiment [24] was determined as 180 nM; in [25], 0.29 nM; in experiment [26], 128 nM; in [28] it was 430 nM. Also, the IC50 in experiment [27] was found to be 2.4 nM.
